Test results published in ChEMBL document CHEMBL2203193, “Synthesis of novel mono and bis-indole conduritol derivatives and their α/β-glycosidase inhibitory effects” (Bioorg Med Chem Lett, 2012).

Experiments:
[1] = Inhibition of Bacillus stearothermophilus alpha-glucosidase using 4-nitrophenyl alpha-D-glucopyranoside as substrate after 30 mins by spectrophotometric analysis; design: species or system Geobacillus stearothermophilus
Outline: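 Inhibitor in phosphate buffer pH 6.8 with 1 mM 4-nitrophenyl α-D-glucopyranoside was preincubated 5 min at 37 °C. Then 0.075 unit enzyme was added and the mix held 30 min at 37 °C. Stopped with 100 mM Na₂CO₃; liberated p-nitrophenol read at 400 nm. Inhibitor levels were 1, 3, 10, 15 and 25, each in triplicate. IC50 came from an activity% vs log[inhibitor] plot, with no-inhibitor control taken as 100%.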

[2] = Inhibition of almond beta-glucosidase using 4-nitrophenyl beta-D-glucopyranoside as substrate after 30 mins by spectrophotometric analysis; design: species or system Prunus dulcis
Outline: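 Reaction held 1 mM 4-nitrophenyl β-D-glucopyranoside in phosphate buffer pH 6.8 with inhibitor, preincubated at 37 °C for 5 min. Enzyme (EC 3.2.1.21, 0.075 unit) was then added, followed by 30 min at 37 °C. Na₂CO₃ (100 mM) stop, then absorbance at 400 nm. Inhibitor at 10, 20, 30, 50, 70, 80, 90 and 100, triplicates. Control without inhibitor set to 100%; IC50 from activity% vs log[inhibitor].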

Row | Compound | IC50 [1] | IC50 [2]
1 | O[C@H]1[C@H](O)[C@@H](N2CCc3ccccc32)C=C[C@@H]1N1CCc2ccccc21 | 18.1 µM | 67.7 µM
2 | CC(=O)O[C@H]1[C@H](OC(C)=O)[C@@H](n2ccc3ccccc32)C=C[C@@H]1n1ccc2ccccc21 | 19.3 µM | 52.8 µM
3 | CC(=O)O[C@@H]1[C@@H](O)[C@H](OC(C)=O)C=C[C@H]1N1CCc2ccccc21 | 12.4 µM | 24.3 µM
4 | CC(=O)O[C@@H]1[C@@H](O)[C@H](OC(C)=O)C=C[C@H]1n1ccc2ccccc21 | 11.6 µM | 23.1 µM
5 | C[C@H]1O[C@H](O[C@H]2[C@H](O)[C@@H](O)[C@@H](O[C@H]3[C@H](O)[C@@H](O)C(O)O[C@@H]3CO)O[C@@H]2CO)[C@H](O)[C@@H](O)[C@@H]1N[C@H]1C=C(CO)[C@@H](O)[C@H](O)[C@H]1O (stereo not given in full) [ACARBOSE] | 9.24 µM | 103 µM
